In ChEMBL document CHEMBL1133528, “Syntheses of 4'-C-ethynyl-beta-D-arabino- and 4'-C-ethynyl-2'-deoxy-beta-D-ribo-pentofuranosylpyrimidines and -purines and evaluation of their anti-HIV activity” (J Med Chem, 2000):

Tests used:
MT4 = assay: Tested in vitro against MT-4 cells using MTT assay; type: functional; conditions: Homo sapiens
How it was run: (§1)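 MT-4 cells (2 × 10⁴/mL) infected with 100 TCID₅₀ HIV-1_LAI, grown with drug dilution series 7 days at 37 °C. MTT added, 2 h at 37 °C, formazan dissolved in acidified 2-propanol with 4% Triton X-100, absorbance at 570 nm. Triplicates. EC₅₀ is concentration suppressing HIV-1 replication by 50%. SI calculated as CC₅₀/EC₅₀.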

[1] = molecular target: Human immunodeficiency virus type 1 reverse transcriptase (Human immunodeficiency virus 1) (UniProt Q72547); assay: Selectivity index expressed as CC50/EC50; type: functional; how it was run: as §1
HeLa [2] = assay: (§2) Tested in vitro against HIV-1 104pre from HeLa-CD4-[…]-beta gal-cells using MAGI assay; type: functional, cell-based; conditions: Homo sapiens
How it was run: (§3)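 HeLa-CD4-LTR-β-gal indicator cells seeded at 10⁴ cells/well, cultured 24 h, then exposed to HIV-1_104pre at 30 TCID₅₀ for 2 h at 37 °C. Drug series added 2 h before or 2 h after virus, kept present without washing. At 48 h cells fixed (1% formaldehyde, 0.2% glutaraldehyde in PBS), X-Gal stained, blue infected cells counted under microscope.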

HeLa [3] = assay: as §2; type: functional, cell-based, human immunodefficiency virus type 1; conditions: Homo sapiens; how it was run: as §3

Compound	CC50 (MT4) [nM]	SI [1]	EC50 (HeLa [2]) [nM]	EC50 (HeLa [3]) [nM]
C#C[C@]1(CO)O[C@@H](n2cc(Cl)c(=O)[nH]c2=O)C[C@@H]1O	81700	13.6	–	–
C#C[C@]1(CO)O[C@@H](n2cc(Br)c(=O)[nH]c2=O)C[C@@H]1O	> 100000	> 44	–	–
C#C[C@]1(CO)O[C@@H](n2cc(Br)c(N)nc2=O)C[C@@H]1O	> 100000	–	–	–
C#C[C@]1(CO)O[C@@H](n2cnc3cncnc32)C[C@@H]1O	> 380000	> 3.2	132000	–
C#C[C@]1(CO)O[C@@H](n2cnc3c(=O)[nH]c(N)nc32)C[C@@H]1O	1500	1070	–	7.1
C#C[C@]1(CO)O[C@@H](n2cc(I)c(=O)[nH]c2=O)C[C@@H]1O	> 260000	> 765	360	–
C#C[C@]1(CO)O[C@@H](n2cc(F)c(N)nc2=O)C[C@@H]1O	> 100000	> 3330	2	–
C#C[C@]1(CO)O[C@@H](n2cc(Cl)c(N)nc2=O)C[C@@H]1O	> 100000	–	–	–
C#C[C@]1(CO)O[C@@H](n2cnc3c(N)nc(N)nc32)C[C@@H]1O	820	2730	1.9	–
Cc1cn([C@H]2C[C@H](N=[N+]=[N-])[C@@H](CO)O2)c(=O)[nH]c1=O [ZIDOVUDINE]	> 100000	> 2630	2	–
C#C[C@]1(CO)O[C@@H](n2ccc(N)nc2=O)C[C@@H]1O	–	192	0.96	–
C#C[C@]1(CO)O[C@@H](n2cnc3c(N)ncnc32)C[C@@H]1O	11700	975	6.8	–
C#C[C@]1(CO)O[C@@H](n2ccc(=O)[nH]c2=O)C[C@@H]1O	> 100000	–	–	–
C#C[C@]1(CO)O[C@@H](n2cnc3c(O)ncnc32)C[C@@H]1O	216000	14.4	830	–
C#C[C@]1(CO)O[C@@H](n2cc(C)c(N)nc2=O)C[C@@H]1O	700	63	5.7	–
C#C[C@]1(CO)O[C@@H](n2cc(I)c(N)nc2=O)C[C@@H]1O	> 100000	–	–	–
C#C[C@]1(CO)O[C@@H](n2cc(C)c(=O)[nH]c2=O)C[C@@H]1O	> 380000	> 623	400	–
C#C[C@]1(CO)O[C@@H](n2cc(F)c(=O)[nH]c2=O)C[C@@H]1O	3400	–	–	–
C#C[C@]1(CO)O[C@@H](n2cc(CC)c(=O)[nH]c2=O)C[C@@H]1O	> 360000	–	–	–
